Test results as given in ChEMBL document CHEMBL3804761, “Synthesis of a stable and orally bioavailable englerin analogue” (Bioorg Med Chem Lett, 2016).

Assays:
Type in all cases: functional
[1] = Growth inhibition of human SF295 cells assessed as cell growth at 10 uM incubated for 48 hrs by sulforhodamine B assay relative to control; details: SF-295, 48 h, read-out: Activity
Summary of the method: (§1)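 Run in the standard NCI 60-cell-line screen. Cells were exposed to drug for two days, and the read-out was sulforhodamine B staining. Compound was tested at a single final concentration of 10 µM in every line, and results are reported as growth percent.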

U-251 = assay: Growth inhibition of human U251 cells assessed as cell growth at 10 uM incubated for 48 hrs by sulforhodamine B assay relative to control; details: U-251, 48 h, read-out: Activity
Summary of the method: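 NCI 60-cell line standard protocol, one-dose screen: single final concentration 10 µM, 2-day drug exposure, sulforhodamine B (SRB) endpoint; read-out is growth percent relative to untreated control.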

Malme-3M [2] = assay: Growth inhibition of human MALME-3M cells assessed as cell growth at 10 uM incubated for 48 hrs by sulforhodamine B assay relative to control; details: read-out: Activity; summary of the method: as §1
MDA-MB-435 [3] = assay: Growth inhibition of human MDA-MB-435 cells assessed as cell growth at 10 uM incubated for 48 hrs by sulforhodamine B assay relative to control; details: MDA-MB-435, 48 h, read-out: Activity; summary of the method: as §1
SK-MEL-28 = assay: Growth inhibition of human SK-MEL-28 cells assessed as cell growth at 10 uM incubated for 48 hrs by sulforhodamine B assay relative to control; details: SK-MEL-28, 48 h, read-out: Activity; summary of the method: as §1
SK-MEL-5 = assay: Growth inhibition of human SK-MEL-5 cells assessed as cell growth at 10 uM incubated for 48 hrs by sulforhodamine B assay relative to control; details: SK-MEL-5, 48 h, read-out: Activity; summary of the method: as §1
[4] = Growth inhibition of human IGROV1 cells assessed as cell growth at 10 uM incubated for 48 hrs by sulforhodamine B assay relative to control; details: IGROV-1, 48 h, read-out: Activity; summary of the method: as §1
MCF7 = assay: Growth inhibition of human MCF7 cells assessed as cell growth at 10 uM incubated for 48 hrs by sulforhodamine B assay relative to control; details: MCF7, 48 h, read-out: Activity; summary of the method: as §1
[5] = Growth inhibition of human Hs 578T cells assessed as cell growth at 10 uM incubated for 48 hrs by sulforhodamine B assay relative to control; details: read-out: Activity
CCRF-CEM = assay: Growth inhibition of human CCRF-CEM cells assessed as cell growth at 10 uM incubated for 48 hrs by sulforhodamine B assay relative to control; details: read-out: Activity
Summary of the method: (§2)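 Single-dose screen in the NCI 60-cell-line panel at one final concentration of 10 µM. Two-day drug exposure with a sulforhodamine B endpoint. Values are growth percent for each cell line.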

[6] = Growth inhibition of human RXF393 cells assessed as cell growth at 10 uM incubated for 48 hrs by sulforhodamine B assay relative to control; details: RXF 393, 48 h, read-out: Activity; summary of the method: as §1
A549 [7] = assay: Growth inhibition of human A549/ATCC cells incubated for 48 hrs by sulforhodamine B assay; details: A549, 48 h; for TGI: read-out: pTGI (converted)
Summary of the method: (§3)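 NCI 60-cell-line panel, standard protocol. Cells exposed to compound for two days, growth read by sulforhodamine B staining. Tested at five 10-fold dilutions, top concentration 100 µM, to give dose-response curves.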

NCI-H226 = assay: Growth inhibition of human NCI-H226 cells incubated for 48 hrs by sulforhodamine B assay; details: NCI-H226, 48 h; for TGI: read-out: pTGI (converted); summary of the method: as §3
NCI-H23 = assay: Growth inhibition of human NCI-H23 cells incubated for 48 hrs by sulforhodamine B assay; details: NCI-H23, 48 h; for TGI: read-out: pTGI (converted); summary of the method: as §3
[8] = Growth inhibition of human COLO205 cells incubated for 48 hrs by sulforhodamine B assay; details: COLO 205, 48 h; for CC50: read-out: pLC50 (the source's name) (converted); for TGI: read-out: pTGI (converted); summary of the method: as §3
[9] = Growth inhibition of human HCT116 cells incubated for 48 hrs by sulforhodamine B assay; details: HCT-116, 48 h; for TGI: read-out: pTGI (converted); summary of the method: as §3
[10] = Growth inhibition of human HCT15 cells incubated for 48 hrs by sulforhodamine B assay; details: HCT-15, 48 h; for TGI: read-out: pTGI (converted); summary of the method: as §3
[11] = Growth inhibition of human SF295 cells incubated for 48 hrs by sulforhodamine B assay; details: SF-295, 48 h; for TGI: read-out: pTGI (converted); summary of the method: as §3
[12] = Growth inhibition of human LOXIMVI cells incubated for 48 hrs by sulforhodamine B assay; details: LOX IMVI; for TGI: read-out: pTGI (converted); summary of the method: as §3
Malme-3M [13] = assay: Growth inhibition of human MALME-3M cells incubated for 48 hrs by sulforhodamine B assay; details: for TGI: read-out: pTGI (converted); summary of the method: as §3
MDA-MB-435 [14] = assay: Growth inhibition of human MDA-MB-435 cells incubated for 48 hrs by sulforhodamine B assay; details: MDA-MB-435, 48 h; for TGI: read-out: pTGI (converted); summary of the method: as §3
[15] = Growth inhibition of human OVCAR3 cells incubated for 48 hrs by sulforhodamine B assay; details: OVCAR-3, 48 h; for TGI: read-out: pTGI (converted); summary of the method: as §3
[16] = Growth inhibition of human SKOV3 cells incubated for 48 hrs by sulforhodamine B assay; details: SK-OV-3, 48 h; for TGI: read-out: pTGI (converted)
Summary of the method: (§4)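 Tested in the standard NCI 60-cell-line protocol with two-day drug exposure and a sulforhodamine B endpoint. Compounds were first screened at a single final concentration of 10 µM, reported as growth percent. They were then run as five 10-fold dilutions starting from a high concentration of 100 µM to give dose-response curves.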

ACHN = assay: Growth inhibition of human ACHN cells incubated for 48 hrs by sulforhodamine B assay; details: for TGI: read-out: pTGI (converted); summary of the method: as §3
[17] = Growth inhibition of human TK10 cells incubated for 48 hrs by sulforhodamine B assay; details: TK-10, 48 h; for CC50: read-out: pLC50 (the source's name) (converted); for TGI: read-out: pTGI (converted); summary of the method: as §4
A549 [18] = assay: Growth inhibition of human A549/ATCC cells assessed as cell growth at 10 uM incubated for 48 hrs by sulforhodamine B assay relative to control; details: A549, 48 h, read-out: Activity; summary of the method: as §1
NCI-H460 = assay: Growth inhibition of human NCI-H460 cells assessed as cell growth at 10 uM incubated for 48 hrs by sulforhodamine B assay relative to control; details: NCI-H460, 48 h, read-out: Activity; summary of the method: as §1
[19] = Growth inhibition of human HCC2998 cells assessed as cell growth at 10 uM incubated for 48 hrs by sulforhodamine B assay relative to control; details: HCC 2998, 48 h, read-out: Activity; summary of the method: as §2
[20] = Growth inhibition of human HCT15 cells assessed as cell growth at 10 uM incubated for 48 hrs by sulforhodamine B assay relative to control; details: HCT-15, 48 h, read-out: Activity; summary of the method: as §1

With `C/C(=C\C(=O)O[C@H]1[C@@H]2[C@H](C)CC[C@H]2[C@]2(C)O[C@@]1(C(C)C)C[C@H]2NC(=O)CO)c1ccccc1` the growth at 10 µM [1] was 97.8%, the growth at 10 µM (U-251) was 91.8% and the growth at 10 µM (Malme-3M [2]) was 95.9%. The growth at 10 µM (MDA-MB-435 [3]) was 106%, the growth at 10 µM (SK-MEL-28) was 118% and the growth at 10 µM (SK-MEL-5) was 101%. For the same compound, the growth at 10 µM [4] was 104%, the growth at 10 µM (MCF7) was 89.7% and the growth at 10 µM [5] was -8.92%. For the same compound, the growth at 10 µM (CCRF-CEM) was 94.1%, the growth at 10 µM [6] was 73.5% and the GI50 (A549 [7]) was 47.9 µM. The LC50 (A549 [7]) was > 100 µM, the TGI (A549 [7]) was > 100 µM and the GI50 (NCI-H226) was 61.7 µM. For the same compound, the LC50 (NCI-H226) was > 100 µM, the TGI (NCI-H226) was > 100 µM and the GI50 (NCI-H23) was 38.9 µM. For the same compound, the LC50 (NCI-H23) was > 100 µM, the TGI (NCI-H23) was > 100 µM and the GI50 [8] was 22.9 µM. The CC50 [8] was > 100 µM, the TGI [8] was 83.2 µM and the GI50 [9] was 32.4 µM. The LC50 [9] was > 100 µM, the TGI [9] was > 100 µM and the GI50 [10] was 34.7 µM. The LC50 [10] was > 100 µM, the TGI [10] was > 100 µM and the GI50 [11] was 36.3 µM. The LC50 (concentration causing 50% net cell kill) [11] was > 100 µM, the TGI [11] was > 100 µM and the GI50 [12] was 27.5 µM. The LC50 [12] was > 100 µM, the TGI [12] was > 100 µM and the GI50 (Malme-3M [13]) was 26.3 µM. The LC50 (Malme-3M [13]) was > 100 µM, the TGI (Malme-3M [13]) was > 100 µM and the GI50 (MDA-MB-435 [14]) was 33.9 µM. The LC50 (MDA-MB-435 [14]) was > 100 µM, the TGI (MDA-MB-435 [14]) was > 100 µM and the GI50 [15] was 32.4 µM. For the same compound, the LC50 [15] was > 100 µM, the TGI [15] was 93.3 µM and the GI50 [16] was 30.2 µM. The LC50 [16] was > 100 µM, the TGI [16] was > 100 µM and the GI50 (ACHN) was 3.31 µM. For the same compound, the LC50 (concentration killing 50% of cells) (ACHN) was > 100 µM, the TGI (ACHN) was 16.2 µM and the GI50 [17] was 83.2 µM. For the same compound, the CC50 [17] was > 100 µM, the TGI [17] was > 100 µM and the growth at 10 µM (A549 [18]) was 84.1%. For the same compound, the growth at 10 µM (NCI-H460) was 106%, the growth at 10 µM [19] was 104% and the growth at 10 µM [20] was 100%.
`CC(C)[C@@]12C[C@@H](NC(=O)CO)[C@@](C)(O1)[C@@H]1CC[C@@H](C)[C@H]1[C@@H]2OC(=O)c1ccc2ccccc2c1` gave a growth at 10 µM [1] of 82.5%, a growth at 10 µM (U-251) of 79.3% and a growth at 10 µM (Malme-3M [2]) of 85.3%. For the same compound, the growth at 10 µM (MDA-MB-435 [3]) was 94%, the growth at 10 µM (SK-MEL-28) was 93.2% and the growth at 10 µM (SK-MEL-5) was 93.5%. For the same compound, the growth at 10 µM [4] was 94.3%, the growth at 10 µM (MCF7) was 75.4% and the growth at 10 µM [5] was -18.3%. For the same compound, the growth at 10 µM [6] was 61.6%, the GI50 (A549 [7]) was 14.8 µM and the LC50 (A549 [7]) was 63.1 µM. The TGI (A549 [7]) was 30.2 µM, the GI50 (NCI-H226) was 13.2 µM and the LC50 (NCI-H226) was 85.1 µM. For the same compound, the TGI (NCI-H226) was 33.1 µM, the GI50 (NCI-H23) was 14.1 µM and the LC50 (NCI-H23) was 57.5 µM. It also gave a TGI (NCI-H23) of 28.2 µM, a GI50 [8] of 19.1 µM and a CC50 [8] of 61.7 µM. It also gave a TGI [8] of 34.7 µM, a GI50 [9] of 14.1 µM and an LC50 [9] of 53.7 µM. It also gave a TGI [9] of 27.5 µM, a GI50 [10] of 16.6 µM and an LC50 [10] of 61.7 µM. It also gave a TGI [10] of 31.6 µM, a GI50 [11] of 16.2 µM and an LC50 (concentration causing 50% net cell kill) [11] of 57.5 µM. For the same compound, the TGI [11] was 30.2 µM, the GI50 [12] was 16.2 µM and the LC50 [12] was 57.5 µM. The TGI [12] was 30.2 µM, the GI50 (Malme-3M [13]) was 16.2 µM and the LC50 (Malme-3M [13]) was 69.2 µM. For the same compound, the TGI (Malme-3M [13]) was 33.1 µM, the GI50 (MDA-MB-435 [14]) was 17 µM and the LC50 (MDA-MB-435 [14]) was 63.1 µM. It also gave a TGI (MDA-MB-435 [14]) of 32.4 µM, a GI50 [15] of 17 µM and an LC50 [15] of 57.5 µM. It also gave a TGI [15] of 30.9 µM, a GI50 [16] of 15.8 µM and an LC50 [16] of 56.2 µM. For the same compound, the TGI [16] was 30.2 µM, the GI50 (ACHN) was 5.37 µM and the LC50 (concentration killing 50% of cells) (ACHN) was 42.7 µM. The TGI (ACHN) was 17 µM, the GI50 [17] was 19.1 µM and the CC50 [17] was 60.3 µM. For the same compound, the TGI [17] was 33.9 µM, the growth at 10 µM (A549 [18]) was 81% and the growth at 10 µM (NCI-H460) was 92.6%. The growth at 10 µM [19] was 105% and the growth at 10 µM [20] was 90.8%.
